How the values were obtained:
CCRF-CEM = experiment: Cytotoxicity determined in (T-lymphoblastoid cell line) CEM cells, expressed as IC50; type: functional, cell-based; conditions: Homo sapiens
In short: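 CEM T-lymphoblastoid cells were seeded in log phase at 2.5 × 10³ cells/well with 10-fold serial drug dilutions and incubated 4 days at 37 °C in 5% CO2. Viability was read as MTT reduction: dye added overnight, formazan solubilized 5 h, absorbance at 570 nm.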

[1] = Cytotoxicity determined in uninfected PHA-stimulated human PBM cells (PBMCs), expressed as IC50; type: functional, cell-based; conditions: PBMC
In short: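 Uninfected PHA-stimulated PBM cells from seronegative donors, isolated by single-step Ficoll-Hypaque, were seeded at 5 × 10⁴ cells/well with 10-fold serial drug dilutions. After 5 days at 37 °C in 5% CO2, MTT dye was added overnight, formazan solubilized 5 h, and absorbance read at 570 nm.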

Vero = experiment: Cytotoxicity determined in (african green monkey kidney) Vero cells, expressed as IC50; type: functional, cell-based; conditions: Chlorocebus sabaeus
In short: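 Vero cells were seeded in log phase at 5 × 10³ cells/well with 10-fold serial drug dilutions and incubated 3 days at 37 °C in 5% CO2. Viability was read by MTT: overnight dye incubation, 5 h solubilization, absorbance at 570 nm.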

[2] = Half life determined at pH 2 buffer solution; type: ADME
In short: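 Nucleosides were held in pH 2 buffer and followed by TLC every 10 min for the first 3 h, then up to 6 h, to estimate half-life.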

[3] = Activity against Lamivudine-resistant virus (HIV-1M184V) in human PBM cells, expressed as EC90; type: functional; conditions: PBMC
In short: (§1)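 PHA-stimulated (2-3 days) human PBM cells from seronegative donors, bulk-infected 1 h with molecular clones HIV-1 xxBru or M184V (100 TCID50/1 × 10⁷ cells in flask, or 200 TCID50/6 × 10⁵ cells/well in 24-well plate), then added to 10-fold serial compound dilutions. RPMI-1640 with IL-2 and DEAE-dextran; 5 days, 37 °C, 5% CO₂. Supernatant RT activity read out; EC50/EC90 by median effect method.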

[4] = Activity against wild-type virus (HIV-1XXBRU) in human PBM cells, expressed as EC50
[5] = Activity against Lamivudine-resistant virus (HIV-1M184V) in human PBM cells, expressed as EC50; type: functional, cell-based; in short: as §1
[6] = Fold increase ratio of HIV-1M184V to HIV-1XXBRU; type: functional
In short: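 PHA-stimulated PBM cells were infected for 1 h with the molecular clones HIV-1 xxBru (wild type) or HIV-1 M184Vpitt, then cultured 5 days with 10-fold serial dilutions. EC50 came from supernatant RT activity by the median effect method, and the ratio was taken as mutant EC50 over wild-type EC50.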

Row | SMILES | IC50 (CCRF-CEM) [µM] | IC50 [1] [µM] | IC50 (Vero) [µM] | half-life [2] [h] | EC90 [3] [µM] | EC50 [4] [µM] | EC50 [5] [µM] | FI [6]
1 | Nc1nc(=O)n([C@H]2C=C(F)[C@H](CO)O2)cc1F | > 100 | > 100 | > 100 | – | – | – | – | –
2 | O=c1nc(O)ccn1[C@@H]1C=C(F)[C@H](CO)O1 | 30.1 | > 100 | > 100 | – | – | – | – | –
3 | Nc1ncnc2c1ncn2[C@@H]1C=C(F)[C@H](CO)O1 | > 100 | > 100 | > 100 | – | – | – | – | –
4 | OC[C@@H]1O[C@H](n2cnc3c(O)ncnc32)CC1(F)F | > 100 | > 100 | > 100 | – | – | – | – | –
5 | Nc1nc(O)c2ncn([C@@H]3C=C(F)[C@H](CO)O3)c2n1 | 58.4 | 17.4 | 36.5 | – | – | – | – | –
6 | Nc1ncnc2c1ncn2[C@H]1CC(F)(F)[C@H](CO)O1 | > 100 | > 100 | > 100 | – | – | – | – | –
7 | OC[C@H]1O[C@@H](n2cnc3c(O)ncnc32)C=C1F | > 100 | > 100 | > 100 | – | – | – | – | –
8 | Nc1nc(=O)n([C@@H]2CC(F)(F)[C@H](CO)O2)cc1F | > 100 | > 100 | > 100 | – | – | – | – | –
9 | Cc1cn([C@H]2CC(F)(F)[C@H](CO)O2)c(=O)[nH]c1=O | > 100 | > 100 | > 100 | – | – | – | – | –
10 | Nc1ccn([C@@H]2CC(F)(F)[C@H](CO)O2)c(=O)n1 | > 100 | > 100 | > 100 | – | – | – | – | –
11 | Nc1ccn([C@@H]2C=C(F)[C@H](CO)O2)c(=O)n1 | > 100 | 86.9 | > 100 | 48 | 15.7 | 0.023 | 2.4 | 104
12 | OC[C@@H]1O[C@@H](n2cnc3c(O)ncnc32)CC1(F)F | > 100 | > 100 | > 100 | – | – | – | – | –
13 | Nc1nc(=O)n([C@@H]2C=C(F)[C@H](CO)O2)cc1F | > 100 | > 100 | > 100 | – | 67.4 | 0.009 | 10.9 | 1210
14 | O=c1nc(O)ccn1[C@@H]1CC(F)(F)[C@H](CO)O1 | > 100 | > 100 | > 100 | – | – | – | – | –
15 | Cc1cn([C@@H]2C=C(F)[C@H](CO)O2)c(=O)nc1O | > 100 | > 100 | > 100 | – | – | – | – | –
16 | Nc1ccn([C@H]2CC(F)(F)[C@H](CO)O2)c(=O)n1 | > 100 | > 100 | > 100 | – | – | – | – | –
17 | O=c1ccn([C@H]2C=C(F)[C@H](CO)O2)c(=O)[nH]1 | > 100 | > 100 | > 100 | – | – | – | – | –
18 | Nc1nc(O)c2ncn([C@H]3CC(F)(F)[C@H](CO)O3)c2n1 | > 100 | > 100 | > 100 | – | – | – | – | –
19 | Nc1ncnc2c1ncn2[C@@H]1CC(F)(F)[C@H](CO)O1 | > 100 | > 100 | > 100 | – | – | – | – | –
20 | Nc1ccn([C@H]2C=C(F)[C@H](CO)O2)c(=O)n1 | > 100 | > 100 | > 100 | – | – | – | – | –
21 | Cc1cn([C@H]2C=C(F)[C@H](CO)O2)c(=O)nc1O | > 100 | > 100 | > 100 | – | – | – | – | –
22 | Nc1ncnc2c1ncn2[C@H]1C=C(F)[C@H](CO)O1 | > 100 | > 100 | > 100 | – | – | – | – | –
23 | Nc1ccn([C@@H]2CS[C@H](CO)O2)c(=O)n1 [LAMIVUDINE] | – | – | – | – | > 100 | 0.035 | > 100 | > 2860
24 | Nc1nc(=O)n([C@H]2CC(F)(F)[C@H](CO)O2)cc1F | > 100 | > 100 | > 100 | – | – | – | – | –
25 | Cc1cn([C@@H]2CC(F)(F)[C@H](CO)O2)c(=O)nc1O | > 100 | > 100 | > 100 | – | – | – | – | –
26 | Nc1ccn([C@@H]2CC[C@H](CO)O2)c(=O)n1 | – | – | – | 1 | 28.2 | 0.17 | 2.9 | 17
27 | Nc1nc(O)c2ncn([C@H]3C=C(F)[C@H](CO)O3)c2n1 | > 100 | > 100 | > 100 | – | – | – | – | –
28 | O=c1nc(O)ccn1[C@H]1CC(F)(F)[C@H](CO)O1 | > 100 | > 100 | > 100 | – | – | – | – | –
29 | Nc1nc(O)c2ncn([C@@H]3CC(F)(F)[C@H](CO)O3)c2n1 | > 100 | > 100 | > 100 | – | – | – | – | –
30 | Cc1cn([C@H]2C[C@H](N=[N+]=[N-])[C@@H](CO)O2)c(=O)[nH]c1=O [ZIDOVUDINE] | – | – | – | – | 0.025 | 0.01 | 0.003 | 0.3

Source: ChEMBL document CHEMBL1136794, “l-2',3'-Didehydro-2',3'-dideoxy-3'-fluoronucleosides: synthesis, anti-HIV activity, chemical and enzymatic stability, and mechanism of resistance” (J Med Chem, 2003)
